Compound activity as filed in PubChem BioAssay.
NPY-Y2 PAM-ag – potentiates or activates human NPY-Y2 receptor; P49146; 220,000 compounds, 0.45% hits; cells expressing NPY-Y2, potentiator/agonist read-out; activation, % at 3.6 µM; in the data active means activation above about 27%;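 further: cells stimulated with NPY near EC25 plus isoproterenol at EC100; 0% = vehicle plus submaximal agonist and 100% = vehicle plus saturating agonist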
NPY Y1 blocker – blocks the human neuropeptide Y Y1 receptor. HEK293-CNG Y1 cells, membrane potential fluorescence; NPY at EC95, then isoproterenol. inhibition, % at 3.6 µM. 200,000 compounds, 1% hits. AID 1040;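 active means inhibition above the campaign mean inhibition of all tested compounds plus 3 SD, cut at about 20% in these data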;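 further: 0% = DMSO wells given NPY plus isoproterenol and 100% = isoproterenol alone without NPY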
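Material: Y1- and CNG-channel-expressing HEK293 cells / Probe or stimulus: NPY 25 nM then isoproterenol 1 µM plus Ro 20-1724 25 µM / Doses: 3.6 µM single dose, DMSO 0.4% / Schedule: compound incubation 1 h at room temperature, readout 45 min post-stimulation / Signal: membrane potential fluorescence / Benchmarks: isoproterenol-only wells as full block versus NPY-plus-isoproterenol wells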
NPY1 pot ag – potentiators or agonists of human neuropeptide Y receptor Y1 | P25929 | NPY-Y1 expressing cells, potentiator/agonist activation | activation, % at 3.6 µM | 220,000 compounds, 0.37% hits; in the data active means activation above about 33%, passing the limit was not always enough;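 further: cells stimulated with NPY at EC10 then isoproterenol at EC100; 0% = low agonist plus stimulus and 100% = saturating agonist plus stimulus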
Rad51 HR inh – Rad51 (human) homologous recombination inhibition; hRad51 DNA strand exchange, fluorescence dequenching; inhibition, % at 10 µM; 200,000 compounds, 0.085% hits; AID 1385;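 active means inhibition above 40% at the single screening dose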;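 further: 0% = DMSO control wells and 100% = blanks with heterologous ssDNA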
Target sequence (Q06609 whole entry, looked up): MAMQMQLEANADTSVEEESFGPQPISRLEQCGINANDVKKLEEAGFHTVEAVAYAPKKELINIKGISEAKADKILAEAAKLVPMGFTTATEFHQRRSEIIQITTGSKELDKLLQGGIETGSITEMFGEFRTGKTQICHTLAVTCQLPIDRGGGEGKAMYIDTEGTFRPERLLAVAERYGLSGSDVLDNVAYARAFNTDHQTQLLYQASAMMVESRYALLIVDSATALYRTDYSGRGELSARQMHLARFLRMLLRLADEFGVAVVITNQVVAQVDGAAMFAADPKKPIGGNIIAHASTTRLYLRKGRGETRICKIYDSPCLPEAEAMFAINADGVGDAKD
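System: human Rad51 nucleoprotein filaments preassembled on unlabelled ssDNA. Reagent: labelled 47-mer dsDNA for strand exchange. Schedule: 30-min compound preincubation and 15-min exchange, both room temperature. Measured by: FRET fluorescence dequenching, excitation 485 nm, emission 520 nm. Read-out: Fluorescence-based percent inhibition, control- and blank-normalised. Benchmarks: plate controls and plate blanks.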
NPY Y2 blocker – antagonists of human neuropeptide Y receptor Y2; P49146; NPY-Y2 expressing cells, antagonist mode; inhibition, % at 2.7 µM; 140,000 compounds, 0.99% hits; in the data active means inhibition above about 17%;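 further: 0% = vehicle with agonist challenge and 100% = reference antagonist with challenge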
Measles CPE – protection of cells from measles virus | Measles virus-infected cells, CPE protection, absorbance | protection (pct of control), % at 4 µM | 140,000 compounds, 1.5% hits; in the data active means protection mostly above about 24%, no sharp cut-off; inactive means mostly below about 26%
NPY-Y2 confirm – human NPY-Y2 potentiation or agonism, confirmation. 450 compounds, 20% hits. cell-based NPY-Y2 potentiator/agonist assay. AID 1539. shares compounds with NPY-Y2 PAM-ag. activation, % at 3.6 µM; in the data active means activation above about 33%
NPY-Y1 counter – counter-screen for NPY-Y2 potentiators or agonists: NPY-Y1 potentiators or agonists; activation, % at 3.6 µM; Y1 HEK293-CNG cells, membrane potential fluorescence; shares compounds with NPY-Y2 PAM-ag; AID 1651; 450 compounds, 20% hits; in the data active means activation above about 45%;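 further: cells stimulated with submaximal NPY then isoproterenol with phosphodiesterase inhibitor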
NPY-Y1 ag 2 – human NPY-Y1 agonism as NPY-Y2 potentiator counter-screen; shares compounds with NPY-Y2 PAM-ag; HEK293 Y1-CNGC, membrane potential fluorescence; activation, % at 3.6 µM; 450 compounds, 37% hits; AID 1702;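 active means activation above the mean of DMSO-only control wells plus 3 SD, cut at about 18% in these data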;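 further: cells stimulated with 1 µM isoproterenol plus the PDE inhibitor Ro 20-1724; 0% = isoproterenol with DMSO and no NPY and 100% = 40 nM NPY; Y1 agonists lower the membrane potential dye signal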
CNGC inhibitor – blocks CNG channel activity, counter-screen for NPY-Y2 potentiators. shares compounds with NPY-Y2 PAM-ag. HEK293-CNG parental, isoproterenol cAMP, membrane potential fluorescence. inhibition, % at 3.6 µM. 450 compounds, 32% hits;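 active means inhibition above the control-well mean plus 3 SD of those wells, cut at about 22% in these data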;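 further: 0% = DMSO with isoproterenol and 100% = DMSO without isoproterenol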
Y2 agonist ctr – NPY-Y2 agonism, counter-screen for Y2 potentiators | activation, % at 3.6 µM | 450 compounds, 56% hits | shares compounds with NPY-Y2 PAM-ag | AID 1710 | HEK293 Y2/CNGC cells, membrane potential fluorescence, agonist mode;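 active means activation above the mean of solvent-only control wells plus 3 SD, cut at about 10% in these data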;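 further: cells stimulated by isoproterenol with no NPY added so direct agonism is tested; 0% = DMSO with isoproterenol alone and 100% = NPY at EC100 plus isoproterenol; agonism lowers probe fluorescence through less cAMP and CNG channel opening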
An asterisk follows results filed as active. Hits are enriched below; roughly 2.8% of the tested compounds scored in any of these assays.

`CC1CCN(C(=O)N2c3ccccc3Sc3ccccc32)CC1` gave NPY-Y2 PAM-ag 3, NPY Y1 blocker 0, NPY1 pot ag -22, Rad51 HR inh 12, NPY Y2 blocker 5 and Measles CPE 2.
`O=C(COC(=O)c1ccco1)Nc1nc2ccc([N+](=O)[O-])cc2s1` gave NPY-Y2 PAM-ag 42*, NPY1 pot ag 30, Rad51 HR inh 8, NPY-Y2 confirm 31, NPY-Y1 counter 50*, NPY-Y1 ag 2 53*, CNGC inhibitor 40* and Y2 agonist ctr 49*.
COCCc1ccc(OCC(O)CNC(C)C)cc1 (centres undefined) was read as NPY-Y2 PAM-ag 65*, NPY Y1 blocker -7, NPY1 pot ag 57, Rad51 HR inh -2, NPY Y2 blocker 0, Measles CPE 1, NPY-Y2 confirm 38*, NPY-Y1 counter 39, NPY-Y1 ag 2 34*, CNGC inhibitor 8 and Y2 agonist ctr 28*.
For COCCCNC(=O)c1ccc2c(c1)OCO2 the results were NPY-Y2 PAM-ag 12, NPY Y1 blocker 9, NPY1 pot ag 9, Rad51 HR inh 3, NPY Y2 blocker 0 and Measles CPE 23.
`O=C(Nc1cnn(Cc2ccc(Cl)c(Cl)c2)c1)c1nc2ncccn2n1` gave NPY-Y2 PAM-ag -8, NPY Y1 blocker 2, NPY1 pot ag 10, Rad51 HR inh -14, NPY Y2 blocker 1 and Measles CPE 4.
O=P(OC1CCCCC1)(OC1CCCCC1)C(Nc1ccccc1)c1cccnc1 (centres undefined) was read as NPY-Y2 PAM-ag 44*, NPY1 pot ag 35, NPY-Y2 confirm 25, NPY-Y1 counter 27, NPY-Y1 ag 2 17*, CNGC inhibitor 28* and Y2 agonist ctr 20*.
`O=C(c1cc(COc2c(F)cccc2F)on1)N1CCC(c2ccncc2)CC1` gave NPY-Y2 PAM-ag 36*, NPY Y1 blocker -7, NPY1 pot ag -11, Rad51 HR inh 12, NPY-Y2 confirm 1, NPY-Y1 counter -38, NPY-Y1 ag 2 -14, CNGC inhibitor -7 and Y2 agonist ctr 4.
`CC(C)(C)NC(=O)CSc1nc(O)cc(=O)[nH]1` gave NPY-Y2 PAM-ag -13, NPY Y1 blocker -5, NPY1 pot ag -1, Rad51 HR inh 2, NPY Y2 blocker 1 and Measles CPE 9.
Screening CN1CCN(NC(=O)c2cc(S(=O)(=O)N3CCOCC3)c(Cl)cc2Cl)CC1 returned NPY-Y2 PAM-ag 0, NPY Y1 blocker -2, NPY1 pot ag -9, Rad51 HR inh 3, NPY Y2 blocker -1 and Measles CPE 11.
Screening COc1ccc(-n2c(C)cc(C(=O)COC(=O)Cn3cnc4ccccc43)c2C)cc1 returned NPY-Y2 PAM-ag 38*, NPY Y1 blocker -5, NPY1 pot ag 26, Rad51 HR inh -4, NPY Y2 blocker 1, Measles CPE 2, NPY-Y2 confirm -4, NPY-Y1 counter -42, NPY-Y1 ag 2 -18, CNGC inhibitor -8 and Y2 agonist ctr 0.
`Cc1ccc(S(=O)(=O)N(C)c2ccc(OCC(=O)O)cc2)cc1` gave NPY-Y2 PAM-ag 2, NPY Y1 blocker 0, NPY1 pot ag -11, Rad51 HR inh -1, NPY Y2 blocker 2 and Measles CPE 13.
